In brackets after ≈: the same amount, converted by molar mass. Activity calls are given as the source filed them. The calls are words filed in the database; no cut-off is given here.
How the values were obtained:
Mus musculus = assay: Reduction in plasma FGF21 level in C57Bl/6 mouse at 30 mg/kg, ip administered for 4 days followed by fasting for last 48 hrs measured 4 hrs post last dose by ELISA; type: functional, organism-based; parameters: dose 30 mg/kg
How it was run: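 C57Bl/6 mice received intraperitoneal drug or saline vehicle daily for four days, with 48 h fasting starting on day 2. Four hours after the final dose, blood was taken by terminal cardiac puncture into EDTA. Plasma FGF21 was measured by ELISA and compared against vehicle by t test.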

[1] = target: T1, Peroxisome proliferator-activated receptor alpha (Homo sapiens, UniProt Q07869); assay: Agonist activity at human PPAR-alpha
T1 sequence (Q07869 whole entry): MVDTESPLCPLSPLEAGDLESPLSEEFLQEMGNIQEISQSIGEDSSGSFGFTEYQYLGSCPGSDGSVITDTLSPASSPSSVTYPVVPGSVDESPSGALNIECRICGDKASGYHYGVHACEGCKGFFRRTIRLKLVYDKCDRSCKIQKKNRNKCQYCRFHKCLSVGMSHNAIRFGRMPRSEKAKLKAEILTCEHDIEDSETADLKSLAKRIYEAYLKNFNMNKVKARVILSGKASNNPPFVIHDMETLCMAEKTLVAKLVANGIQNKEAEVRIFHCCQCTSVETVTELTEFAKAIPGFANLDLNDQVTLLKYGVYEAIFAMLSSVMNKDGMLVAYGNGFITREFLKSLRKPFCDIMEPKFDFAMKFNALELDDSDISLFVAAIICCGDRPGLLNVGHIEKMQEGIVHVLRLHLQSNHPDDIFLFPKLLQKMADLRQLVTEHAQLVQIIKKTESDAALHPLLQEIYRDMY

[2] = Cmax in CD-1 mouse at 30 mg/kg, ip after 1 hr; type: ADME, organism-based; parameters: dose 30 mg/kg, route intraperitoneal; details: in vivo
How it was run: (§1)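 Mouse pharmacokinetics in CD1 mice given a single intraperitoneal dose of 30 mpk, formulated in saline or in 98% saline/2% tween.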

[3] = target: T2, Thyroid hormone receptor beta (Homo sapiens, UniProt P10828); assay: Inhibition of human thyroid hormone receptor-beta
T2 sequence (P10828 whole entry): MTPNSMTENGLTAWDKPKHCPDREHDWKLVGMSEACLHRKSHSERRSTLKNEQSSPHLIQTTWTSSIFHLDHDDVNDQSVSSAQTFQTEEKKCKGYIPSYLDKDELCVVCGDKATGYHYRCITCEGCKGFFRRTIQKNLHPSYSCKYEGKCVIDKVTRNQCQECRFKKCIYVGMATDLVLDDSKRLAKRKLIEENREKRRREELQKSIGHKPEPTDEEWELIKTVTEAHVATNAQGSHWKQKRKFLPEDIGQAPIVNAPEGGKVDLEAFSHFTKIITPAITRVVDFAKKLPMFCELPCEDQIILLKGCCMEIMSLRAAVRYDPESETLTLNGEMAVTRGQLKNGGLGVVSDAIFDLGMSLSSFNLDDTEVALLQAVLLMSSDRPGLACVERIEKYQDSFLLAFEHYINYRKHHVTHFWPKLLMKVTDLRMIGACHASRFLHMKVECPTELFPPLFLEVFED

Glucocorticoid receptor = target: T3, Glucocorticoid receptor (Homo sapiens, UniProt P04150); assay: Inhibition of human glucocorticoid receptor
T3 sequence (P04150 whole entry): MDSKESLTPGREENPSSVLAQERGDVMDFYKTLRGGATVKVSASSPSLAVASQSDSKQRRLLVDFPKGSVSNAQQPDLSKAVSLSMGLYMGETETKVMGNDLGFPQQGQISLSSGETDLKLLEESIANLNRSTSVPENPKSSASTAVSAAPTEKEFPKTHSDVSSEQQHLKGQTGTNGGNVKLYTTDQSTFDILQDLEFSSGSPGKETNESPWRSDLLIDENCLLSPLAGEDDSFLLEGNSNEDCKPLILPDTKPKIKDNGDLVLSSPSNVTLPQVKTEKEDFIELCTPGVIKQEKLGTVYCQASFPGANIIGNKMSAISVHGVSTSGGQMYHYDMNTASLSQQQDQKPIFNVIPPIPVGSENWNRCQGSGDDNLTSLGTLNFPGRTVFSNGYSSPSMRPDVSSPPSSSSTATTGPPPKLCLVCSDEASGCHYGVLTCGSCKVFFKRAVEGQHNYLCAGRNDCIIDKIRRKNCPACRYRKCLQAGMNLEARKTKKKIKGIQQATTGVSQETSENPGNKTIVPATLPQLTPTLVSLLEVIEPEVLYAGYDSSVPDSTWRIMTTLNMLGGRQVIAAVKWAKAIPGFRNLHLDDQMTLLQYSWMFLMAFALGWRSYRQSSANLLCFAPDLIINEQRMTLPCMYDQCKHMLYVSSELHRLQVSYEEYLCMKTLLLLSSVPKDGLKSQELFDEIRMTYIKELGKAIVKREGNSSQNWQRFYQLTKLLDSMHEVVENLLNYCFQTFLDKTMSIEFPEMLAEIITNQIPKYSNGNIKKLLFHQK

[4] = target: T4, Peroxisome proliferator-activated receptor delta (Homo sapiens, UniProt Q03181); assay: Inhibition of human PPAR-delta
T4 sequence (Q03181 whole entry): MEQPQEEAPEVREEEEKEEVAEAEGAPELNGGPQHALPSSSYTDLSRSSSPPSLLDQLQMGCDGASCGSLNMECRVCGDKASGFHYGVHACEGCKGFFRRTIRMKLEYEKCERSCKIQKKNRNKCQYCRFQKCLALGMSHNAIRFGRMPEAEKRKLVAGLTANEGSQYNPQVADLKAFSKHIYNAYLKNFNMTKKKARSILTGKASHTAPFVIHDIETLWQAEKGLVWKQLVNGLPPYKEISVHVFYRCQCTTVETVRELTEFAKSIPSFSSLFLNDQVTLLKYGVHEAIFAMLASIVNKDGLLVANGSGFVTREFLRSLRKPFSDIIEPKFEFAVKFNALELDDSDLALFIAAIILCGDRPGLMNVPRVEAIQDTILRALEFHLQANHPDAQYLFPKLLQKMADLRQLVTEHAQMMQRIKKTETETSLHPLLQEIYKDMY

[5] = AUC in CD-1 mouse at 30 mg/kg, ip; type: ADME, organism-based; parameters: dose 30 mg/kg, route intraperitoneal; details: plasma; how it was run: as §1
[6] = Solubility of the compound in aqueous buffer at pH 7.4 after 24 hrs by LC-MS/MS analysis; type: physicochemical
How it was run: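 Compound from a 10 mM DMSO stock was added to pH 7.4 buffer, vortexed 2 min, then shaken on an orbital shaker for 24 h at room temperature. Samples were then vacuum-filtered through a polycarbonate membrane before measurement.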

Plasma = assay: Metabolic stability in mouse plasma assessed as compound remaining at 1 uM after 24 hrs by LC-MS/MS analysis; type: ADME, cell-free; details: 24 h, 1 µM
How it was run: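 A 30 mM DMSO stock was diluted to 100 µM in acetonitrile, then spiked into thawed mouse plasma (1 µM final) and incubated at 37 °C. Aliquots were precipitated in acetonitrile containing buspirone, shaken 5 min and centrifuged at 4000g for 10 min. Supernatant was analysed by LC-MS/MS. Percent remaining = concentration at each time / t0 concentration × 100; mean of at least three experiments.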

[7] = target: T1, Peroxisome proliferator-activated receptor alpha; assay: Antagonist activity at human PPAR-alpha assessed as inhibition of GW7647-induced effect after overnight incubation by cell-based luciferase reporter gene assay
Estrogen receptor beta = Estrogen receptor beta (Homo sapiens, UniProt Q92731); assay: Inhibition of human estrogen receptor beta
Estrogen receptor beta, sequence (Q92731 whole entry): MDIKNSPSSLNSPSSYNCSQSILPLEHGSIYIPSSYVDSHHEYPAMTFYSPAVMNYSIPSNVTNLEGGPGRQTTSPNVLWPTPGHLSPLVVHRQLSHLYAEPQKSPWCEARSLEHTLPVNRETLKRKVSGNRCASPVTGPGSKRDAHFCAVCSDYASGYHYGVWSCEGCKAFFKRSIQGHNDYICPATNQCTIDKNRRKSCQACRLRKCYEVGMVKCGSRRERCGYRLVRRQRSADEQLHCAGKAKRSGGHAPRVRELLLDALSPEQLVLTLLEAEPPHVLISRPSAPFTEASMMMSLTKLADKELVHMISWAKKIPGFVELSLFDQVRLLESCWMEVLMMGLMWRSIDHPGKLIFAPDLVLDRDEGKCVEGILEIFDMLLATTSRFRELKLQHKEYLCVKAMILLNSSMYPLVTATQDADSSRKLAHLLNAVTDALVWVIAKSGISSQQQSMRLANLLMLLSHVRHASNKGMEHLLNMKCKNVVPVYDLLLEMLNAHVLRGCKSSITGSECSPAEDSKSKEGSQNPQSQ

[8] = target: T1, Peroxisome proliferator-activated receptor alpha; assay: Antagonist activity at GST-tagged PPAR-alpha (unknown origin) assessed as inhibition of GW7647-induced effect after 2 hrs by TR-FRET assay
[9] = target: T5, Peroxisome proliferator-activated receptor gamma (Homo sapiens, UniProt P37231); assay: Inhibition of human PPAR-gamma
T5 sequence (P37231 whole entry): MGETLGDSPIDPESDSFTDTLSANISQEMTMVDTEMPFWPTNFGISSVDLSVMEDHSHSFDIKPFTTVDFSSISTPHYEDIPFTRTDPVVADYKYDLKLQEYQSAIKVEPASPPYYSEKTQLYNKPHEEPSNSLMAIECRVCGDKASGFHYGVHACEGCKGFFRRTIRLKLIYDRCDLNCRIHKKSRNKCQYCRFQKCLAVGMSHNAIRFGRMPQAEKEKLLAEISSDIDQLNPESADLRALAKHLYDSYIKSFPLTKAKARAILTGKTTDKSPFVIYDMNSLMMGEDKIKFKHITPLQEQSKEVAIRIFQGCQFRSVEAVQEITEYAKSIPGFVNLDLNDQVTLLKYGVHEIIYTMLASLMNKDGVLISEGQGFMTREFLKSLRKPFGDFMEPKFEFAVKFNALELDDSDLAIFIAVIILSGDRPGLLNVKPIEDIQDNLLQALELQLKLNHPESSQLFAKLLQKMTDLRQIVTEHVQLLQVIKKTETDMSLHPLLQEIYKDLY

With CCn1c(CCCc2ccc(-c3ccc(NS(=O)(=O)c4ccccc4)cn3)cc2)nn(Cc2ccc(C(C)(C)C)cc2)c1=O the Activity (Mus musculus) was “Active”, the EC50 [1] was over 100 µM and the Cmax [2] was 1200 nM. For the same molecule, the IC50 [3] was over 100 µM, the IC50 (Glucocorticoid receptor) was 32.5 µM and the IC50 [4] was 6 µM. For the same molecule, the AUC [5] was 3400 ng·h/mL, the solubility at 24 h [6] was 1.5 µM (≈ 0.915 µg/mL) and the Stability (Plasma) was 140.6%. The IC50 [7] was 0.077 µM, the IC50 (Estrogen receptor beta) was 15.2 µM and the EC50 [8] was 1.4 µM. The IC50 [9] was 15 µM.
